# Measured values of several laboratories.
# Organism: Enterococcus faecalis
# Read-out: microbial growth
Compound,technique,strain,time,MIC
Cc1ccc2nc(-c3ccco3)n(Cc3ccccc3)c2c1,broth dilution,ATCC29212,,128 µg/mL
C/C=C(\C)c1cc(O)c(C)c(OC(=O)c2c(C)cc(O)c(Cl)c2O)c1,broth dilution,ATCC29212,,8 µg/mL
CNC(=O)c1cc(Oc2ccc(NC(=O)Nc3ccc(Cl)c(C(F)(F)F)c3)cc2)ccn1,,,,> 100 µM
Cc1ccc2nc(-c3ccc([N+](=O)[O-])cc3)n(Cc3ccccc3)c2c1,broth dilution,ATCC29212,,8 µg/mL
CCn1cc(C(=O)O)c(=O)c2cc(F)c(N3CCNCC3)cc21,broth dilution,ATCC14506,18 h,< 5 µg/mL
C/C(=C\c1ccc(C#N)cc1)C(=O)Nc1ccc(C(=O)N[C@@H](CC(N)=O)C(=O)Nc2ccc(C(=O)Nc3ccc(C(=O)Nc4ccc(C(=O)O)cc4)c(O)c3OC(C)C)cc2)cc1,,ATCC29212,,0.5 µg/mL
CC1(C)S[C@@H]2[C@H](NC(=O)[C@H](N)c3ccccc3)C(=O)N2[C@H]1C(=O)O,broth dilution,ATCC29212,,2 µg/mL
Cc1ccc2nc(-c3ccc(Cl)cc3)n(Cc3ccccc3)c2c1,broth dilution,ATCC29212,,16 µg/mL
Cc1ccc(C)n1-c1ccc(C(=O)NNC=O)cc1,broth dilution,ATCC14506,18 h,31.2 µg/mL
C/C=C(\C)c1cc(O)c(C)c(OC(=O)c2c(C)c(Cl)c(O)c(Cl)c2O)c1,broth dilution,ATCC29212,,8 µg/mL
C/C(O)=C1\C(=O)C(CC(C)C)N(C(=O)CCCCCc2ccccc2)C1=O (stereo not shown),broth dilution,ATCC33186,,< 0.7 µg/mL
O=C(O)c1cn(C2CC2)c2cc(N3CCNCC3)c(F)cc2c1=O,broth dilution,ATCC14506,18 h,< 5 µg/mL
C/C(=C\c1ccc(O)cc1)C(=O)Nc1ccc(C(=O)N[C@@H](CC(N)=O)C(=O)Nc2ccc(C(=O)Nc3ccc(C(=O)Nc4ccc(C(=O)O)cc4)c(O)c3OC(C)C)cc2)cc1,,ATCC29212,,0.5 µg/mL
Cc1ccc(C)n1-c1ccc(-c2n[nH]c(=S)[nH]2)cc1,broth dilution,ATCC14506,18 h,4 µg/mL
Cc1ccc2nc(-c3ccc(F)cc3)[nH]c2c1,broth dilution,ATCC29212,,64 µg/mL
Cc1ccc(C)n1-c1ccc(-c2nnc(-c3ccc(N(C)C)cc3)[nH]2)cc1,broth dilution,ATCC14506,18 h,31.2 µg/mL
CSc1ccc(-c2nc3ccccc3[nH]2)cc1,broth dilution,ATCC29212,,64 µg/mL
Cc1ccc(C)n1-c1ccc(-c2nnc(-c3ccc(O)cc3)[nH]2)cc1,broth dilution,ATCC14506,18 h,31.2 µg/mL
C=CCn1c(-c2ccc(OC)c(OC)c2)nc2ccccc21,broth dilution,ATCC29212,,64 µg/mL
